ChEMBL document CHEMBL1141616, “Structure-activity relationships in the inhibition of monoamine oxidase B by 1-methyl-3-phenylpyrroles” (Bioorg Med Chem, 2008)
The source made the active and inactive calls. The calls are words filed in the database; no cut-off is given here.

Assays:
[1] = Inhibition of baboon liver mitochondrial MAOB; design: species or system Papio hamadryas
Bos taurus = species on record: Bos taurus; assay: Inhibition of beef liver mitochondrial MAOB at 200 uM
Papio hamadryas = species on record: Papio hamadryas; assay: Inhibition of baboon liver mitochondrial MAOB at 5.20 uM
Summary of the method: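 Time-dependence test: baboon liver mitochondria (0.3 mg protein/mL) were preincubated with inhibitor at 5.20 µM in 100 mM sodium phosphate, pH 7.4, for 0, 15, 30 and 60 min at 37 °C. This was then diluted to 0.15 mg protein/mL with 90 µM MMTP, giving a final inhibitor concentration of 2.60 µM. Incubated 15 min at 37 °C, stopped with perchloric acid, and MMDP⁺ was measured.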

Ki [1] | Activity (Bos taurus) | Activity (Papio hamadryas) | Structure (SMILES)
118 µM | inactive |  | Cn1ccc(-c2ccccc2)c1
38.9 µM | inactive |  | Cn1ccc(-c2cccc(F)c2)c1
31 µM | inactive |  | Cn1ccc(-c2ccc(F)cc2)c1
22.5 µM | inactive |  | Cc1ccc(-c2ccn(C)c2)cc1
36.5 µM | inactive |  | COc1ccc(-c2ccn(C)c2)cc1
6.65 µM | inactive |  | Cn1ccc(-c2ccc(Br)cc2)c1
56 µM | inactive |  | Cc1cccc(-c2ccn(C)c2)c1
18.4 µM | inactive |  | Cn1ccc(-c2ccc(Cl)cc2)c1
20.9 µM | inactive |  | Cn1ccc(-c2cccc(Cl)c2)c1
41.7 µM | inactive |  | COc1cccc(-c2ccn(C)c2)c1
6.55 µM | inactive |  | Cn1ccc(-c2cccc(C(F)(F)F)c2)c1
14.3 µM | inactive |  | Cn1ccc(-c2cccc(Br)c2)c1
1.3 µM | inactive | Active | Cn1ccc(-c2ccc(C(F)(F)F)cc2)c1
